Reference: ChEMBL document CHEMBL1671716, “Antimicrobial susceptibility patterns for recent clinical isolates of anaerobic bacteria in South Korea” (2010)
Values after ≈ are worked out from the molar mass of the structure shown.

Test system: Bacteroides fragilis
Assay: Antimicrobial activity against Bacteroides fragilis after 48 hrs by agar dilution method
Format: functional
Settings: not given
How it was run: (§1)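 MICs on clinical anaerobe isolates by the CLSI agar dilution method. Inoculum of 10^5 CFU applied with a Steers replicator. Plates incubated 48 h at 37°C in an anaerobic chamber.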

Structure (SMILES)	MIC50 [µg/mL]	MIC90 [µg/mL]
Cc1ncc([N+](=O)[O-])n1CCO [METRONIDAZOLE]	2 (≈ 11.7 µM)	2 (≈ 11.7 µM)

Test system: Bacteroides thetaiotaomicron
Assay: Antimicrobial activity against Bacteroides thetaiotaomicron after 48 hrs by agar dilution method
Format: functional
Settings: not given
How it was run: as §1

Structure (SMILES)	MIC50 [µg/mL]	MIC90 [µg/mL]
Cc1ncc([N+](=O)[O-])n1CCO [METRONIDAZOLE]	2 (≈ 11.7 µM)	2 (≈ 11.7 µM)

Test system: Bacteroides fragilis
Assay: Antimicrobial activity against Bacteroides fragilis assessed as percent susceptible isolates after 48 hrs by agar dilution method
Format: functional
Settings: not given

Structure (SMILES)	Activity [%]
Cc1ncc([N+](=O)[O-])n1CCO [METRONIDAZOLE]	100

Test system: Bacteroides thetaiotaomicron
Assay: Antimicrobial activity against Bacteroides thetaiotaomicron assessed as percent resistant isolates after 48 hrs by agar dilution method
Format: functional
Settings: not given
How it was run: (§2)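 CLSI agar dilution on recent Korean clinical anaerobe isolates. Inoculum 10^5 CFU per spot by replicator. Plates incubated in an anaerobic chamber at 37°C for 48 h. For piperacillin plus tazobactam, tazobactam was held constant at 4 μg/ml. Resistance and susceptibility rates derived from MICs.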

Structure (SMILES)	Activity [%]
Cc1ncc([N+](=O)[O-])n1CCO [METRONIDAZOLE]	0

Test system: Bacteroides caccae
Assay: Antimicrobial activity against Bacteroides caccae assessed as percent resistant isolates after 48 hrs by agar dilution method
Format: functional
Settings: not given
How it was run: as §2

Structure (SMILES)	Activity [%]
Cc1ncc([N+](=O)[O-])n1CCO [METRONIDAZOLE]	0

Test system: Parabacteroides distasonis
Assay: Antimicrobial activity against Bacteroides distasonis assessed as percent susceptible isolates after 48 hrs by agar dilution method
Format: functional
Settings: not given

Structure (SMILES)	Activity [%]
Cc1ncc([N+](=O)[O-])n1CCO [METRONIDAZOLE]	100

Test system: Parabacteroides distasonis
Assay: Antimicrobial activity against Bacteroides distasonis assessed as percent resistant isolates after 48 hrs by agar dilution method
Format: functional
Settings: not given
How it was run: as §2

Structure (SMILES)	Activity [%]
Cc1ncc([N+](=O)[O-])n1CCO [METRONIDAZOLE]	0

Test system: Phocaeicola vulgatus
Assay: Antimicrobial activity against Bacteroides vulgatus assessed as percent resistant isolates after 48 hrs by agar dilution method
Format: functional
Settings: not given
How it was run: as §2

Structure (SMILES)	Activity [%]
Cc1ncc([N+](=O)[O-])n1CCO [METRONIDAZOLE]	0

Test system: Bacteroides ovatus
Assay: Antimicrobial activity against Bacteroides ovatus assessed as percent susceptible isolates after 48 hrs by agar dilution method
Format: functional
Settings: not given

Structure (SMILES)	Activity [%]
Cc1ncc([N+](=O)[O-])n1CCO [METRONIDAZOLE]	100

Test system: Bacteroides ovatus
Assay: Antimicrobial activity against Bacteroides ovatus assessed as percent resistant isolates after 48 hrs by agar dilution method
Format: functional
Settings: not given
How it was run: as §2

Structure (SMILES)	Activity [%]
Cc1ncc([N+](=O)[O-])n1CCO [METRONIDAZOLE]	0

Test system: Prevotella buccae
Assay: Antimicrobial activity against Prevotella buccae after 48 hrs by agar dilution method
Format: functional
Settings: Segatella buccae
How it was run: (§3)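 CLSI agar dilution (M11-A7); inoculum 10^5 CFU applied by replicator; plates incubated anaerobically 48 h at 37°C. For piperacillin-tazobactam, tazobactam held constant at 4 μg/ml.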

Structure (SMILES)	MIC50 [µg/mL]	MIC90 [µg/mL]
Cc1ncc([N+](=O)[O-])n1CCO [METRONIDAZOLE]	4 (≈ 23.4 µM)	8 (≈ 46.7 µM)

Test system: Hoylesella oralis
Assay: Antimicrobial activity against Prevotella oralis after 48 hrs by agar dilution method
Format: functional
Settings: not given
How it was run: as §3

Structure (SMILES)	MIC50 [µg/mL]	MIC90 [µg/mL]
Cc1ncc([N+](=O)[O-])n1CCO [METRONIDAZOLE]	4 (≈ 23.4 µM)	8 (≈ 46.7 µM)

Test system: Prevotella intermedia
Assay: Antimicrobial activity against Prevotella intermedia assessed as percent resistant isolates after 48 hrs by agar dilution method
Format: functional
Settings: not given
How it was run: as §2

Structure (SMILES)	Activity [%]
Cc1ncc([N+](=O)[O-])n1CCO [METRONIDAZOLE]	0

Test system: Prevotella bivia
Assay: Antimicrobial activity against Prevotella bivia assessed as percent resistant isolates after 48 hrs by agar dilution method
Format: functional
Settings: not given
How it was run: as §2

Structure (SMILES)	Activity [%]
Cc1ncc([N+](=O)[O-])n1CCO [METRONIDAZOLE]	0

Test system: Prevotella buccae
Assay: Antimicrobial activity against Prevotella buccae assessed as percent resistant isolates after 48 hrs by agar dilution method
Format: functional, Segatella buccae
Settings: not given
How it was run: as §2

Structure (SMILES)	Activity [%]
Cc1ncc([N+](=O)[O-])n1CCO [METRONIDAZOLE]	0

Test system: Hoylesella oralis
Assay: Antimicrobial activity against Prevotella oralis assessed as percent susceptible isolates after 48 hrs by agar dilution method
Format: functional
Settings: not given
How it was run: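 CLSI agar dilution MIC testing of clinical isolates. 10^5 CFU spotted by replicator, plates incubated 48 h at 37°C in an anaerobic chamber. Susceptibility rates derived from the MICs.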

Structure (SMILES)	Activity [%]
Cc1ncc([N+](=O)[O-])n1CCO [METRONIDAZOLE]	100

Test system: Porphyromonas asaccharolytica
Assay: Antimicrobial activity against Porphyromonas asaccharolytica after 48 hrs by agar dilution method
Format: functional
Settings: not given
How it was run: as §3

Structure (SMILES)	MIC [µg/mL]
Cc1ncc([N+](=O)[O-])n1CCO [METRONIDAZOLE]	0.13 (≈ 0.76 µM)

Test system: Fusobacterium varium
Assay: Antimicrobial activity against Fusobacterium varium after 48 hrs by agar dilution method
Format: functional
Settings: not given
How it was run: as §3

Structure (SMILES)	MIC [µg/mL]
Cc1ncc([N+](=O)[O-])n1CCO [METRONIDAZOLE]	0.13 (≈ 0.76 µM)

Test system: Fusobacterium necrogenes
Assay: Antimicrobial activity against Fusobacterium necrogenes after 48 hrs by agar dilution method
Format: functional
Settings: not given
How it was run: as §3

Structure (SMILES)	MIC [µg/mL]
Cc1ncc([N+](=O)[O-])n1CCO [METRONIDAZOLE]	0.13 (≈ 0.76 µM)

Test system: Fusobacterium nucleatum
Assay: Antimicrobial activity against Fusobacterium nucleatum after 48 hrs by agar dilution method
Format: functional
Settings: not given
How it was run: as §3

Structure (SMILES)	MIC [µg/mL]
Cc1ncc([N+](=O)[O-])n1CCO [METRONIDAZOLE]	0.13 (≈ 0.76 µM)

Test system: Peptostreptococcus anaerobius
Assay: Antimicrobial activity against Peptostreptococcus anaerobius after 48 hrs by agar dilution method
Format: functional
Settings: not given
How it was run: as §3

Structure (SMILES)	MIC50 [µg/mL]	MIC90 [µg/mL]
Cc1ncc([N+](=O)[O-])n1CCO [METRONIDAZOLE]	0.5 (≈ 2.92 µM)	1 (≈ 5.84 µM)

Test system: Parvimonas micra
Assay: Antimicrobial activity against Peptostreptococcus micros after 48 hrs by agar dilution method
Format: functional
Settings: not given
How it was run: as §3

Structure (SMILES)	MIC50 [µg/mL]	MIC90 [µg/mL]
Cc1ncc([N+](=O)[O-])n1CCO [METRONIDAZOLE]	0.5 (≈ 2.92 µM)	1 (≈ 5.84 µM)

Test system: Peptostreptococcus anaerobius
Assay: Antimicrobial activity against Peptostreptococcus anaerobius assessed as percent susceptible isolates after 48 hrs by agar dilution method
Format: functional
Settings: not given
How it was run: as §2

Structure (SMILES)	Activity [%]
Cc1ncc([N+](=O)[O-])n1CCO [METRONIDAZOLE]	100

Test system: Anaerococcus prevotii
Assay: Antimicrobial activity against Anaerococcus prevotii after 48 hrs by agar dilution method
Format: functional
Settings: not given
How it was run: as §1

Structure (SMILES)	MIC50 [µg/mL]	MIC90 [µg/mL]
Cc1ncc([N+](=O)[O-])n1CCO [METRONIDAZOLE]	1 (≈ 5.84 µM)	1 (≈ 5.84 µM)

Test system: Anaerococcus prevotii
Assay: Antimicrobial activity against Anaerococcus prevotii assessed as percent susceptible isolates after 48 hrs by agar dilution method
Format: functional
Settings: not given

Structure (SMILES)	Activity [%]
Cc1ncc([N+](=O)[O-])n1CCO [METRONIDAZOLE]	100

Test system: Anaerococcus prevotii
Assay: Antimicrobial activity against Anaerococcus prevotii assessed as percent resistant isolates after 48 hrs by agar dilution method
Format: functional
Settings: not given
How it was run: as §2

Structure (SMILES)	Activity [%]
Cc1ncc([N+](=O)[O-])n1CCO [METRONIDAZOLE]	0

Test system: Peptoniphilus asaccharolyticus
Assay: Antimicrobial activity against Peptoniphilus asaccharolyticus assessed as percent susceptible isolates after 48 hrs by agar dilution method
Format: functional
Settings: not given
How it was run: as §3

Structure (SMILES)	Activity [%]
Cc1ncc([N+](=O)[O-])n1CCO [METRONIDAZOLE]	100

Test system: Peptoniphilus asaccharolyticus
Assay: Antimicrobial activity against Peptoniphilus asaccharolyticus assessed as percent resistant isolates after 48 hrs by agar dilution method
Format: functional
Settings: not given
How it was run: as §2

Structure (SMILES)	Activity [%]
Cc1ncc([N+](=O)[O-])n1CCO [METRONIDAZOLE]	0

Test system: Finegoldia magna
Assay: Antimicrobial activity against Finegoldia magna assessed as percent susceptible isolates after 48 hrs by agar dilution method
Format: functional
Settings: not given
How it was run: as §3

Structure (SMILES)	Activity [%]
Cc1ncc([N+](=O)[O-])n1CCO [METRONIDAZOLE]	100

Test system: Finegoldia magna
Assay: Antimicrobial activity against Finegoldia magna assessed as percent resistant isolates after 48 hrs by agar dilution method
Format: functional
Settings: not given
How it was run: as §2

Structure (SMILES)	Activity [%]
Cc1ncc([N+](=O)[O-])n1CCO [METRONIDAZOLE]	0

Test system: Clostridioides difficile
Assay: Antimicrobial activity against Clostridium difficile assessed as percent susceptible isolates after 48 hrs by agar dilution method
Format: functional
Settings: not given

Structure (SMILES)	Activity [%]
Cc1ncc([N+](=O)[O-])n1CCO [METRONIDAZOLE]	100

Test system: Clostridioides difficile
Assay: Antimicrobial activity against Clostridium difficile assessed as percent resistant isolates after 48 hrs by agar dilution method
Format: functional
Settings: not given

Structure (SMILES)	Activity [%]
Cc1ncc([N+](=O)[O-])n1CCO [METRONIDAZOLE]	0

Test system: Schaalia odontolytica
Assay: Antimicrobial activity against Actinomyces odontolyticus after 48 hrs by agar dilution method
Format: functional
Settings: not given
How it was run: as §1

Structure (SMILES)	MIC50 [µg/mL]	MIC90 [µg/mL]
Cc1ncc([N+](=O)[O-])n1CCO [METRONIDAZOLE]	16 (≈ 93.5 µM)	> 128

Test system: Schaalia odontolytica
Assay: Antimicrobial activity against Actinomyces odontolyticus assessed as percent susceptible isolates after 48 hrs by agar dilution method
Format: functional
Settings: not given

Structure (SMILES)	Activity [%]
Cc1ncc([N+](=O)[O-])n1CCO [METRONIDAZOLE]	46

Test system: Actinomyces israelii
Assay: Antimicrobial activity against Actinomyces israelii assessed as percent susceptible isolates after 48 hrs by agar dilution method
Format: functional
Settings: not given

Structure (SMILES)	Activity [%]
Cc1ncc([N+](=O)[O-])n1CCO [METRONIDAZOLE]	46

Test system: Schaalia meyeri
Assay: Antimicrobial activity against Actinomyces meyeri assessed as percent susceptible isolates after 48 hrs by agar dilution method
Format: functional
Settings: not given

Structure (SMILES)	Activity [%]
Cc1ncc([N+](=O)[O-])n1CCO [METRONIDAZOLE]	46

Test system: Actinomyces naeslundii
Assay: Antimicrobial activity against Actinomyces naeslundii after 48 hrs by agar dilution method
Format: functional
Settings: not given
How it was run: as §1

Structure (SMILES)	MIC50 [µg/mL]	MIC90 [µg/mL]
Cc1ncc([N+](=O)[O-])n1CCO [METRONIDAZOLE]	16 (≈ 93.5 µM)	> 128

Test system: Actinomyces naeslundii
Assay: Antimicrobial activity against Actinomyces naeslundii assessed as percent susceptible isolates after 48 hrs by agar dilution method
Format: functional
Settings: not given

Structure (SMILES)	Activity [%]
Cc1ncc([N+](=O)[O-])n1CCO [METRONIDAZOLE]	46

Test system: Bifidobacterium adolescentis
Assay: Antimicrobial activity against Bifidobacterium adolescentis assessed as percent susceptible isolates after 48 hrs by agar dilution method
Format: functional
Settings: not given

Structure (SMILES)	Activity [%]
Cc1ncc([N+](=O)[O-])n1CCO [METRONIDAZOLE]	46

Test system: Bifidobacterium sp.
Assay: Antimicrobial activity against Bifidobacterium sp. after 48 hrs by agar dilution method
Format: functional
Settings: not given
How it was run: as §1

Structure (SMILES)	MIC50 [µg/mL]	MIC90 [µg/mL]
Cc1ncc([N+](=O)[O-])n1CCO [METRONIDAZOLE]	16 (≈ 93.5 µM)	> 128

Test system: Bifidobacterium sp.
Assay: Antimicrobial activity against Bifidobacterium sp. assessed as percent susceptible isolates after 48 hrs by agar dilution method
Format: functional
Settings: not given
How it was run: as §3

Structure (SMILES)	Activity [%]
Cc1ncc([N+](=O)[O-])n1CCO [METRONIDAZOLE]	46

Test system: Eggerthella lenta
Assay: Antimicrobial activity against Eubacterium lentum after 48 hrs by agar dilution method
Format: functional
Settings: not given
How it was run: as §3

Structure (SMILES)	MIC50 [µg/mL]	MIC90 [µg/mL]
Cc1ncc([N+](=O)[O-])n1CCO [METRONIDAZOLE]	16 (≈ 93.5 µM)	> 128

Test system: Eubacterium sp.
Assay: Antimicrobial activity against Eubacterium sp. assessed as percent susceptible isolates after 48 hrs by agar dilution method
Format: functional
Settings: not given
How it was run: as §3

Structure (SMILES)	Activity [%]
Cc1ncc([N+](=O)[O-])n1CCO [METRONIDAZOLE]	46
